Measured values published in ChEMBL document CHEMBL4392861, “Synthesis and evaluation of the HIF-1α inhibitory activities of novel ursolic acid tetrazole derivatives” (Bioorg Med Chem Lett, 2019).

Experiments:
Type in all cases: cell-based
Hep 3B2 [1] = experiment: Cytotoxicity against human Hep3B cells assessed as reduction in cell viability after 24 hrs by MTT assay
In short: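 Hep3B cells exposed to compounds for 24 h under normoxic conditions; viability read by MTT assay; IC50 from mean ± SE, n=3.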

[2] = target: Hypoxia-inducible factor 1-alpha (Homo sapiens, UniProt Q16665); experiment: Inhibition of hypoxia-induced HIF1alpha transcriptional activity in human Hep3B cells after 24 hrs in hypoxic condition by HRE-dependent dual luciferase reporter gene assay
In short: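 Hep3B cells transiently co-transfected with pGL3-HRE-luciferase and pRL-CMV vectors, incubated 24 h, then treated with compounds for 24 h under hypoxia. Luciferase activity measured […]. IC50 given as mean ± SE, n=3.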

Hep 3B2 [3] = experiment: Cytotoxicity against human Hep3B cells assessed as reduction in cell viability up to 30 uM after 24 hrs in presence of 20% O2 by MTT assay; details: hep 3b2, 24 h
In short: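 Hep3B cells treated with the indicated concentrations (up to 30 µM) for 24 h, then viability determined by MTT assay.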

Row | IC50 [2] [µM] | inhibition [2] | Compound | IC50 (Hep 3B2 [1]) [µM] | Activity (Hep 3B2 [3])
1 | 10.3 | – | C[C@H]1[C@H](C)CC[C@]2(C(=O)OCCCNc3nnn[nH]3)CC[C@]3(C)C(=CC[C@@H]4[C@@]5(C)CC[C@H](O)C(C)(C)[C@@H]5CC[C@]43C)[C@H]12 | > 100 | –
2 | > 100 | – | C[C@H]1[C@H](C)CC[C@]2(C(=O)OCCNc3ccccc3-c3nnn[nH]3)CC[C@]3(C)C(=CC[C@@H]4[C@@]5(C)CCC(=O)C(C)(C)[C@@H]5CC[C@]43C)[C@H]12 | > 100 | –
3 | 8.9 | – | C[C@H]1[C@H](C)CC[C@]2(C(=O)OCCNc3cccc(-c4nnn[nH]4)c3)CC[C@]3(C)C(=CC[C@@H]4[C@@]5(C)CC[C@H](O)C(C)(C)[C@@H]5CC[C@]43C)[C@H]12 | > 100 | –
4 | > 100 | – | C[C@H]1[C@H](C)CC[C@]2(C(=O)OCCCNc3cccc(-c4nnn[nH]4)c3)CC[C@]3(C)C(=CC[C@@H]4[C@@]5(C)CCC(=O)C(C)(C)[C@@H]5CC[C@]43C)[C@H]12 | > 100 | –
5 | 18.1 | – | C[C@H]1[C@H](C)CC[C@]2(C(=O)Nc3nnn[nH]3)CC[C@]3(C)C(=CC[C@@H]4[C@@]5(C)CCC(=O)C(C)(C)[C@@H]5CC[C@]43C)[C@H]12 | > 100 | –
6 | > 100 | – | C[C@H]1[C@H](C)CC[C@]2(C(=O)OCCCNc3ccc(-c4nnn[nH]4)cc3)CC[C@]3(C)C(=CC[C@@H]4[C@@]5(C)CCC(=O)C(C)(C)[C@@H]5CC[C@]43C)[C@H]12 | > 100 | –
7 | 1.4 | – | CCCC(=O)O[C@H]1CC[C@]2(C)[C@H]3CC=C4[C@@H]5[C@@H](C)[C@H](C)CC[C@]5(C(=O)Nc5nnn[nH]5)CC[C@@]4(C)[C@]3(C)CC[C@H]2C1(C)C | 4.7 | –
8 | > 100 | – | C[C@H]1[C@H](C)CC[C@]2(C(=O)OCCn3nnnc3-c3ccc4c(c3)OCO4)CC[C@]3(C)C(=CC[C@@H]4[C@@]5(C)CC[C@H](O)C(C)(C)[C@@H]5CC[C@]43C)[C@H]12 | > 100 | –
9 | 27.4 | – | COc1ccc(-c2nnnn2CCCOC(=O)[C@]23CC[C@@H](C)[C@H](C)[C@H]2C2=CC[C@@H]4[C@@]5(C)CC[C@H](O)C(C)(C)[C@@H]5CC[C@@]4(C)[C@]2(C)CC3)cc1 | > 100 | –
10 | 18.1 | – | C[C@H]1[C@H](C)CC[C@]2(C(=O)OCCn3nnnc3-c3ccccc3)CC[C@]3(C)C(=CC[C@@H]4[C@@]5(C)CC[C@H](O)C(C)(C)[C@@H]5CC[C@]43C)[C@H]12 | > 100 | –
11 | 1.6 | – | C[C@H]1[C@H](C)CC[C@]2(C(=O)Nc3nnn[nH]3)CC[C@]3(C)C(=CC[C@@H]4[C@@]5(C)CC[C@H](OC(=O)C(F)(F)F)C(C)(C)[C@@H]5CC[C@]43C)[C@H]12 | 6.4 | –
12 | 8.5 | – | C[C@H]1[C@H](C)CC[C@]2(C(=O)OCCNc3nnn[nH]3)CC[C@]3(C)C(=CC[C@@H]4[C@@]5(C)CC[C@H](O)C(C)(C)[C@@H]5CC[C@]43C)[C@H]12 | > 100 | –
13 | 83 | – | C[C@H]1[C@H](C)CC[C@]2(C(=O)OCCCn3nnnc3-c3ccc4c(c3)OCO4)CC[C@]3(C)C(=CC[C@@H]4[C@@]5(C)CC[C@H](O)C(C)(C)[C@@H]5CC[C@]43C)[C@H]12 | > 100 | –
14 | 14.2 | – | C[C@H]1[C@H](C)CC[C@]2(C(=O)OCCNc3nnn[nH]3)CC[C@]3(C)C(=CC[C@@H]4[C@@]5(C)CCC(=O)C(C)(C)[C@@H]5CC[C@]43C)[C@H]12 | > 100 | –
15 | > 100 | – | C[C@H]1[C@H](C)CC[C@]2(C(=O)OCCCNc3ccc(-c4nnn[nH]4)cc3)CC[C@]3(C)C(=CC[C@@H]4[C@@]5(C)CC[C@H](O)C(C)(C)[C@@H]5CC[C@]43C)[C@H]12 | > 100 | –
16 | 4.7 | Dose-dependent effect | CC(=O)O[C@H]1CC[C@]2(C)[C@H]3CC=C4[C@@H]5[C@@H](C)[C@H](C)CC[C@]5(C(=O)Nc5nnn[nH]5)CC[C@@]4(C)[C@]3(C)CC[C@H]2C1(C)C | > 100 | Non-Toxic
17 | > 100 | – | C[C@H]1[C@H](C)CC[C@]2(C(=O)OCCCNc3ccccc3-c3nnn[nH]3)CC[C@]3(C)C(=CC[C@@H]4[C@@]5(C)CCC(=O)C(C)(C)[C@@H]5CC[C@]43C)[C@H]12 | > 100 | –

Row | IC50 [2] [µM] | inhibition [2] | Compound | IC50 (Hep 3B2 [1]) [µM] | Activity (Hep 3B2 [3])
18 | 0.8 | – | C[C@H]1[C@H](C)CC[C@]2(C(=O)Nc3nnn[nH]3)CC[C@]3(C)C(=CC[C@@H]4[C@@]5(C)CC[C@H](OC(=O)c6ccccc6)C(C)(C)[C@@H]5CC[C@]43C)[C@H]12 | 18.5 | –
19 | > 100 | – | C[C@H]1[C@H](C)CC[C@]2(C(=O)O)CC[C@]3(C)C(=CC[C@@H]4[C@@]5(C)CC[C@H](O)C(C)(C)[C@@H]5CC[C@]43C)[C@H]12 [URSOLIC ACID] | – | –
20 | 76.4 | – | C[C@H]1[C@H](C)CC[C@]2(C(=O)OCCn3nnnc3-c3ccc(Cl)cc3)CC[C@]3(C)C(=CC[C@@H]4[C@@]5(C)CC[C@H](O)C(C)(C)[C@@H]5CC[C@]43C)[C@H]12 | > 100 | –
21 | 7.5 | – | C[C@H]1[C@H](C)CC[C@]2(C(=O)OCCCn3nnnc3-c3ccc(Cl)cc3)CC[C@]3(C)C(=CC[C@@H]4[C@@]5(C)CC[C@H](O)C(C)(C)[C@@H]5CC[C@]43C)[C@H]12 | > 100 | –
22 | 16.7 | – | C[C@H]1[C@H](C)CC[C@]2(C(=O)OCCCNc3nnn[nH]3)CC[C@]3(C)C(=CC[C@@H]4[C@@]5(C)CCC(=O)C(C)(C)[C@@H]5CC[C@]43C)[C@H]12 | > 100 | –
23 | 40 | – | C[C@H]1[C@H](C)CC[C@]2(C(=O)OCCCn3nnnc3-c3ccccc3)CC[C@]3(C)C(=CC[C@@H]4[C@@]5(C)CC[C@H](O)C(C)(C)[C@@H]5CC[C@]43C)[C@H]12 | > 100 | –
24 | > 100 | – | C[C@H]1[C@H](C)CC[C@]2(C(=O)OCCCNc3ccccc3-c3nnn[nH]3)CC[C@]3(C)C(=CC[C@@H]4[C@@]5(C)CC[C@H](O)C(C)(C)[C@@H]5CC[C@]43C)[C@H]12 | > 100 | –
25 | 4 | – | C[C@H]1[C@H](C)CC[C@]2(C(=O)O)CC[C@]3(C)C(=CC[C@@H]4[C@@]5(C)CC(=C\c6ccc(Cl)cc6)/C(=N\NC(=N)N)C(C)(C)[C@@H]5CC[C@]43C)[C@H]12 | > 100 | –
26 | > 100 | – | C[C@H]1[C@H](C)CC[C@]2(C(=O)OCCNc3cccc(-c4nnn[nH]4)c3)CC[C@]3(C)C(=CC[C@@H]4[C@@]5(C)CCC(=O)C(C)(C)[C@@H]5CC[C@]43C)[C@H]12 | > 100 | –
27 | 18.1 | – | C[C@H]1[C@H](C)CC[C@]2(C(=O)OCCNc3ccc(-c4nnn[nH]4)cc3)CC[C@]3(C)C(=CC[C@@H]4[C@@]5(C)CCC(=O)C(C)(C)[C@@H]5CC[C@]43C)[C@H]12 | > 100 | –
28 | 13.3 | – | C[C@H]1[C@H](C)CC[C@]2(C(=O)Nc3nnn[nH]3)CC[C@]3(C)C(=CC[C@@H]4[C@@]5(C)CC[C@H](O)C(C)(C)[C@@H]5CC[C@]43C)[C@H]12 | > 100 | –
29 | > 100 | – | C[C@H]1[C@H](C)CC[C@]2(C(=O)OCCNc3ccccc3-c3nnn[nH]3)CC[C@]3(C)C(=CC[C@@H]4[C@@]5(C)CC[C@H](O)C(C)(C)[C@@H]5CC[C@]43C)[C@H]12 | > 100 | –
30 | 13.2 | – | C[C@H]1[C@H](C)CC[C@]2(C(=O)OCCCNc3cccc(-c4nnn[nH]4)c3)CC[C@]3(C)C(=CC[C@@H]4[C@@]5(C)CC[C@H](O)C(C)(C)[C@@H]5CC[C@]43C)[C@H]12 | > 100 | –
31 | 36.9 | – | C[C@H]1[C@H](C)CC[C@]2(C(=O)OCn3ncn(-c4ccccc4)c3=O)CC[C@]3(C)C(=CC[C@@H]4[C@@]5(C)CC[C@H](O)C(C)(C)[C@@H]5CC[C@]43C)[C@H]12 | > 100 | –
32 | > 100 | – | COc1ccc(-c2nnnn2CCOC(=O)[C@]23CC[C@@H](C)[C@H](C)[C@H]2C2=CC[C@@H]4[C@@]5(C)CC[C@H](O)C(C)(C)[C@@H]5CC[C@@]4(C)[C@]2(C)CC3)cc1 | > 100 | –
33 | 26.2 | – | C[C@H]1[C@H](C)CC[C@]2(C(=O)OCCNc3ccc(-c4nnn[nH]4)cc3)CC[C@]3(C)C(=CC[C@@H]4[C@@]5(C)CC[C@H](O)C(C)(C)[C@@H]5CC[C@]43C)[C@H]12 | > 100 | –
34 | 2.2 | – | C[C@H]1[C@H](C)CC[C@]2(C(=O)Nc3nnn[nH]3)CC[C@]3(C)C(=CC[C@@H]4[C@@]5(C)CC/C(=N\Nc6ccccc6)C(C)(C)[C@@H]5CC[C@]43C)[C@H]12 | 11.9 | –
